# Published values pooled from the literature.
# Protocols differ between the studies behind these lines. pIC50: −log10 of the molar value.
# Cell line: A549
# Read-out: cell growth or viability
SMILES,technique,time,quantity,result
CCCCC(=O)Nc1ccc(-c2cnc3ncn(CCC)c(=O)c3c2)cn1,CCK-8,72 h,pIC50,< 5.00
O=c1[nH]cc(F)c(=O)[nH]1,MTT,48 h,pIC50,4.93
O=C(C=Cc1ccc(OCCOc2ccc(C=CC(=O)c3cccs3)cc2)cc1)c1cccs1,MTT,48 h,pIC50,3.56
O=C(Nc1nc2cc(-c3ccc4ncn(Cc5ccccc5)c(=O)c4c3)ccc2s1)c1ccccc1,MTT,72 h,pIC50,< 4.70
C/C(=N\C(=O)/N=C(\C)c1c(O)c2ccccc2oc1=O)c1c(O)c2ccccc2oc1=O,MTT,48 h,pIC50,4.71
CC(C)CCn1cnc2ccc(-c3ccc4sc(NC(=O)Nc5ccc(F)cc5)nc4c3)cc2c1=O,MTT,72 h,pIC50,5.62
COc1cc([C@@H]2c3cc4c(cc3[C@@H](O[C@@H]3O[C@@H]5CO[C@@H](C)O[C@H]5[C@H](O)[C@H]3O)[C@H]3COC(=O)[C@H]23)OCO4)cc(OC)c1O,MTT,48 h,pIC50,4.84
O=C(Nc1cccc(F)c1)Nc1nc2cc(-c3ccc4ncn(Cc5ccccc5)c(=O)c4c3)ccc2s1,MTT,72 h,pIC50,5.46
NS(=O)(=O)c1ccc(-n2nc(C(=O)NN=Cc3cccnc3)cc2-c2ccccc2)cc1,fluorescence,48 h,pIC50,4.61
CCCCn1cnc2ccc(-c3ccc(NC(=O)NCCc4ccccc4)nc3)cc2c1=O,CCK-8,72 h,pIC50,< 5.00
COc1ccc(NC(=S)N/N=C/c2ccc(N3CCC(O)CC3)cc2)cc1,MTT,24 h,pIC50,5.28
CCCCC(=O)Nc1cc(F)c(-c2ccc3ncn(CCC)c(=O)c3c2)cn1,CCK-8,72 h,pIC50,5.80
Cc1ccc(CNC(=S)N/N=C/c2ccc(N3CCC(O)CC3)cc2)cc1,MTT,24 h,pIC50,5.48
CCCCC(=O)Nc1ccc(-c2ccc3ncn(CCC)c(=O)c3c2)cc1,CCK-8,72 h,pIC50,< 5.00
COc1cc(C2C3=C(Nc4nc(SC)[nH]c(=O)c42)c2ccccc2C3=O)ccc1O (stereo not drawn),MTT,72 h,pIC50,< 3.00
O=C(Nc1ccc(-c2ccc3ncn(Cc4ccccc4)c(=O)c3c2)cn1)C1CCC1,CCK-8,72 h,pIC50,< 5.00
Cc1ccc(C(C)C)c(OC2=C(Cl)C(=O)c3ccccc3C2=O)c1,MTT,24 h,IC50,40 µg/mL
O=C(O)c1ccc(NCc2ccc([N+](=O)[O-])cc2)cc1,resazurin,72 h,pIC50,< 4.00
Cc1c2c(nn1C)CSCc1cc(n(C)n1)CSc1cc(c3ccccc3c1)OCCCc1c(C(=O)O)n(C)c3c-2c(Cl)ccc13,CCK-8,,pIC50,4.30
Cc1ccc(NNc2nc3c(Cl)cc(Cl)cc3c(=O)n2-c2ccccc2)cc1,MTT,48 h,pIC50,< 3.70
CCCCn1cnc2ccc(-c3ccc(NC(=O)NCCC)nc3)cc2c1=O,CCK-8,72 h,pIC50,< 5.00
Cc1cc(NS(=O)(=O)c2ccc(NC(=O)/C(C#N)=C/c3cccnc3)cc2)no1,MTT,48 h,pIC50,< 3.70
O=C(Nc1cc(C(F)(F)F)cc(C(F)(F)F)c1)Nc1nc2cc(-c3ccc4ncn(Cc5ccccc5)c(=O)c4c3)ccc2s1,MTT,72 h,pIC50,5.27
O=C(O)c1ccc(NCc2cccc(O)c2)cc1,resazurin,72 h,pIC50,< 4.00
